Experimental data reported in article PMC10586715 (ACS chemical biology, 2023).
Peptide text beside a SMILES is read from it. * marks the point of attachment. Cbz = O=C(OCc1ccccc1)*

Key:
sEH [1] = molecular target: T1, sEH (Homo sapiens, UniProt P34913); assay: sEH degradation in HepG2 cells by immunoblot; assay type: cell-based; settings: for effect of co-treatment on sEH degradation induced by 1a: co-treatment with 1a, immunoblot
T1 sequence (P34913 1-555): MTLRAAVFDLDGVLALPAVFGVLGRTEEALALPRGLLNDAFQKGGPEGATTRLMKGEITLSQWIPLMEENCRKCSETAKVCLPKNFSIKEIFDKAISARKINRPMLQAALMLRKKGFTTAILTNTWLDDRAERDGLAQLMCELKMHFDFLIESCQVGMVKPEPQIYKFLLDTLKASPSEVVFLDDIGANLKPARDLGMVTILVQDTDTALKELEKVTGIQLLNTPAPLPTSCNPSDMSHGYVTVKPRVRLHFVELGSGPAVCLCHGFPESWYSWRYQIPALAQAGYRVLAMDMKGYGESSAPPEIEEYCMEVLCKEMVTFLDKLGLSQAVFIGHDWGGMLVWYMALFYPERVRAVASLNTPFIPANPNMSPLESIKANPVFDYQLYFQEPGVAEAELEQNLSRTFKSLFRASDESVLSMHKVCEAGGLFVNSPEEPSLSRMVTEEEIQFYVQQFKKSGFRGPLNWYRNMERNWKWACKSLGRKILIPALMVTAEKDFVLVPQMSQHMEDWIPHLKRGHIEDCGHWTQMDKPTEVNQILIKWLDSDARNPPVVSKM

sEH [2] = molecular target: T1, sEH; assay: Residual sEH hydrolase activity of treated HepG2 cells; assay type: cell-based; settings: HepG2, 1 μM, 24 h
sEH [3] = molecular target: T1, sEH; assay: Immunofluorescence colocalization of sEH with compartment markers; assay type: cell-based; settings: co-treatment with 1a
Outline: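 Fixed in 4% paraformaldehyde for 20 min, permeabilised with 0.02% Triton X-100, blocked 1 h at room temperature in 5% goat serum with 1% BSA. Mouse anti-sEH plus rabbit anti-LAMP2 at 4 °C overnight; Alexa Fluor 647/488 secondaries (1:500) for 1 h; DAPI 10 min. Imaged at 20x by high-content imaging, automated analysis. Colocalisation area normalised to cell count.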

EPHX2 = assay: sEH transcription by qRT-PCR; assay type: cell-based, human
sEH [4] = molecular target: T1, sEH; assay: sEH level in CRBN-knockout HEK293T cells; assay type: cell-based
Outline: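 CRBN knockout HEK293T cells were maintained in high-glucose (4.5 g/L) DMEM with 10% fetal bovine serum, 100 units/mL penicillin and streptomycin.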

| Compound | effect of co-treatment on sEH degradation induced by 1a (sEH [1]) | further results |
| --- | --- | --- |
| CC(C)C[C@H](NC(=O)[C@H](Cc1ccccc1)NC(=O)c1cnccn1)B(O)O [BTZ, bortezomib] | slightly reversed the sEH degradation induced by 1a but higher concentrations failed to block | effect of co-treatment on sEH degradation induced by 1e and 2a (sEH [1]; co-treatment with 1e or 2a): failed to block the degradation |
| N#Cc1ccc(COC[C@H]2O[C@@H](n3c(NCc4ccc(Cl)c(Cl)c4)nc4c(N)ncnc43)[C@H](O)[C@@H]2O)cc1 [VER155008] | failed to rescue the sEH degradation | – |
| NS(=O)(=O)OC[C@@H]1C[C@@H](n2ccc3c(N[C@H]4CCc5ccccc54)ncnc32)C[C@@H]1O [MLN4924] | blocked the sEH degradation | – |
| trans-4-[4-(3-trifluoromethoxyphenyl-1-ureido)-cyclohexyloxy]-benzoic acid [Compound 1] | counteract the degradation effect | sEH hydrolase activity after treatment (sEH [2]): only slight inhibition |
| CO/C1=C\C(C)=C\[C@@H](C)[C@@H](O)[C@@H](C)C/C(C)=C/C=C/[C@H](OC)[C@@H]([C@@H](C)[C@@H](O)[C@H](C)[C@@]2(O)C[C@@H](O)[C@H](C)[C@@H](C(C)C)O2)OC1=O [BafA1, bafilomycin A1] | blocked the degradation | effect of co-treatment on 1a-promoted sEH colocalization with LAMP2 (sEH [3]): reversed this trend |
| CC(C)C[C@@H](C=O)NC(=O)[C@H](CC(C)C)NC(=O)[C@H](CC(C)C)NC(=O)OCc1ccccc1 [MG132] (Cbz-Leu-Leu-Leu-aldehyde) | failed to block the degradation induced by PROTAC 1a and instead promoted sEH degradation | effect on transcription of sEH (EPHX2): did not affect; effect on sEH level in CRBN-knockout cells (sEH [4]): neither 1a nor MG132 affect sEH level |
